{"source": "paper PMC9099131", "about": "(Clinical and Translational Science, 2022)", "key": {"[1]": {"experiment": "Single-dose plasma pharmacokinetics of trazpiroben alone and with esomeprazole", "assay_type": "in vivo, human (healthy adults)", "details": "for AUC∞, Geometric LSM / Cmax, Geometric LSM: ANOVA", "summary_of_the_method": "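Healthy adults dosed orally with 25 mg on day 1; after a 4-day washout, the proton pump inhibitor was given at 40 mg once daily on days 8–12, with 25 mg co-dosed 1 h after it on day 11 following a ≥10 h fast. Plasma was sampled predose to 48 h and assayed by validated LC-MS/MS (0.05–50.00 ng/ml), with BLQ values set to zero. Noncompartmental parameters were derived, and ln AUC∞/Cmax were analysed by ANOVA (treatment fixed, participant random).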"}, "[2]": {"details": "ref data on file, cited from earlier work"}, "[3]": {"details": "trazpiroben 25 mg alone, N = 12"}, "[4]": {"details": "trazpiroben 25 mg and esomeprazole 40 mg, N = 12"}, "[5]": {"details": "plasma, single oral dose trazpiroben 25 mg alone, N = 12"}, "[6]": {"details": "single dose alone or in the presence of esomeprazole"}, "[7]": {"details": "single oral dose trazpiroben 25 mg alone, N = 12"}, "[8]": {"details": "single oral dose trazpiroben 25 mg with esomeprazole 40 mg once daily, N = 12"}, "[9]": {"details": "trazpiroben 25 mg with esomeprazole 40 mg vs alone"}, "[10]": {"details": "single oral dose of trazpiroben 25 mg alone on day 1"}}, "data": [{"smiles": "O=C(O)c1cccc(CN2CN(C3CCCCC3)C3(CCN(CCCC(=O)c4ccccc4)CC3)C2=O)c1", "note": "[Trazpiroben]", "values": [{"measurement": "AUC∞, Geometric LSM", "setting": "[1]; [3]", "value": 44.03, "unit": "ng·h/mL"}, {"measurement": "Cmax, Geometric LSM", "setting": "[1]; [3]", "value": 19.76, "unit": "ng/mL"}, {"measurement": "AUC∞, Geometric LSM", "setting": "[1]; [4]", "value": 38.85, "unit": "ng·h/mL"}, {"measurement": "Cmax, Geometric LSM", "setting": "[1]; [4]", "value": 17.24, "unit": "ng/mL"}, {"measurement": "AUC∞, Geo. mean (CV%)", "setting": "[1]; [5]", "value": "44.03 (27.50) ng h/ml"}, {"measurement": "Cmax, Geo. mean (CV%)", "setting": "[1]; [5]", "value": "19.76 (36.50) ng/ml"}, {"measurement": "Tmax, Median (min, max)", "setting": "[1]; [5]", "value": "1.00 (0.50, 1.53) h"}, {"measurement": "t1/2, Mean (±SD)", "setting": "[1]; [5]", "value": "6.21 ± 3.96", "unit": "h"}, {"measurement": "approximate half-life of biphasic decline", "setting": "[1]; [6]", "value": "6 to 7", "unit": "h"}, {"measurement": "time postdose at which mean plasma concentration peaked", "setting": "[1]; [6]", "value": "around 1 h"}, {"measurement": "CL/F, Geo. mean (CV%)", "setting": "[1]; [7]", "value": "567.90 (27.50) L/h"}, {"measurement": "Vz/F, Geo. mean (CV%)", "setting": "[1]; [7]", "value": "4137.00 (77.80) L"}, {"measurement": "CL/F, Geo. mean (CV%)", "setting": "[1]; [8]", "value": "643.50 (31.10) L/h"}, {"measurement": "Vz/F, Geo. mean (CV%)", "setting": "[1]; [8]", "value": "4716.00 (102.00) L"}, {"measurement": "GMR for plasma AUC∞ lower following co-administration versus trazpiroben alone", "setting": "[1]; [9]", "value": 11.8, "unit": "%"}, {"measurement": "GMR for plasma Cmax lower following co-administration versus trazpiroben alone", "setting": "[1]; [9]", "value": 12.8, "unit": "%"}, {"measurement": "vital sign and ECG parameters", "setting": "following both treatments", "value": "no clinically meaningful changes"}, {"measurement": "tolerability", "setting": "healthy adults, administration alone and alongside esomeprazole", "value": "well‐tolerated"}, {"measurement": "CNS or cardiovascular safety concerns", "setting": "single agent or co-administered with esomeprazole", "value": "no CNS or cardiovascular safety concerns were observed"}, {"measurement": "Number of participants with treatment‐emergent AEs", "setting": "[10]", "value": "2 (17) n (%)"}, {"measurement": "Participants reporting AEs: Folliculitis", "setting": "[10]", "value": "0 (0) n (%)"}, {"measurement": "Participants reporting AEs: General disorders and administration site conditions", "setting": "[10]", "value": "0 (0) n (%)"}, {"measurement": "Participants reporting AEs: Headache", "setting": "[10]", "value": "1 (8) n (%)"}, {"measurement": "Participants reporting AEs: Infections and infestations", "setting": "[10]", "value": "0 (0) n (%)"}, {"measurement": "Participants reporting AEs: Influenza‐like illness", "setting": "[10]", "value": "0 (0) n (%)"}, {"measurement": "Participants reporting AEs: Menstruation delayed", "setting": "[10]", "value": "0 (0) n (%)"}, {"measurement": "Participants reporting AEs: Nervous system disorders", "setting": "[10]", "value": "1 (8) n (%)"}, {"measurement": "Participants reporting AEs: Oropharyngeal pain", "setting": "[10]", "value": "0 (0) n (%)"}, {"measurement": "Participants reporting AEs: Reproductive system and breast disorders", "setting": "[10]", "value": "0 (0) n (%)"}, {"measurement": "Participants reporting AEs: Respiratory, thoracic, and mediastinal disorders", "setting": "[10]", "value": "1 (8) n (%)"}, {"measurement": "Participants reporting AEs: Throat irritation", "setting": "[10]", "value": "1 (8) n (%)"}, {"measurement": "Participants reporting AEs: Vessel puncture site pain", "setting": "[10]", "value": "0 (0) n (%)"}, {"measurement": "Participants reporting AEs: Vessel puncture site reaction", "setting": "[10]", "value": "0 (0) n (%)"}, {"measurement": "deaths, serious AEs, discontinuations due to AEs", "setting": "whole study, 12 participants", "value": "No deaths, serious AEs, or discontinuations due to AEs were reported"}, {"measurement": "mean solubility", "setting": "[2]; pH 1.15", "value": 1210, "unit": "µg/mL"}, {"measurement": "solubility", "setting": "[2]; pH 6.97", "value": 50, "unit": "µg/mL"}]}]}
